Screening data from PubChem.
An excerpt weighted towards active compounds, which were near 2.1% of everything screened.
Beta2AR agonist: activates human beta-2 adrenergic receptor causing internalization; Am2.2-beta2AR cells, FAP receptor internalization, flow cytometry; 340,000 tested, 0.43% active; response, % (no concentration beside the values); P07550;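 active = response above a set limit, near 3 SD of response in nonfluorescent compounds, cut at about 42% in these data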
UCH37 DUB inh: inhibitors of human deubiquitinating enzyme UCH37; purified proteasome/UCH37, Ub-AMC cleavage fluorescence; inhibition, % (concentration not given with the values); 330,000 tested, 0.33% active; AID 588478;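 active = mean inhibition over replicate wells above about 20%, limit read from the data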;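 note: 0% = compound-free wells with enzyme and 100% = wells lacking proteasome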
Target sequence (Q9Y5K5 whole entry, looked up): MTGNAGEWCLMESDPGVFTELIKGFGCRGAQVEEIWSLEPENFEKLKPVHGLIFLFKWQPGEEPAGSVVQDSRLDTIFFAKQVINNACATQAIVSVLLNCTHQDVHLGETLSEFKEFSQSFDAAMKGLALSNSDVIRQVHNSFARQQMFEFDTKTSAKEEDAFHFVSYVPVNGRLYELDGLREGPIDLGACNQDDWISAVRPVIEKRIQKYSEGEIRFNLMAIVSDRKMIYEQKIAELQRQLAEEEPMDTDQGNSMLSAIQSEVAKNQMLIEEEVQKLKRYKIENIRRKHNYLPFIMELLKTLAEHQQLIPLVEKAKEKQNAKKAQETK
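Reagent: Ub-AMC substrate; assay system: Proteasome-associated human UCH37 deubiquitinase; controls: no-proteasome and no-compound wells; read-out: % inhibition of Ub-AMC cleavage fluorescence; timing: 30 min preincubation with enzyme, 25 min cleavage at room temperature; signal: AMC fluorescence from Ub-AMC cleavage, excitation 355 nm, emission 460 nm; buffer or medium: Tris-HCl pH 7.4 plus ovalbumin, ATP-MgCl2, DTT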
aDG glyco up: alpha-DG glycosylation activation; Pro5-aDG cells, alpha-DG glycosylation AlphaScreen (IIH6); 0% Pro5, 100% B10-LARGE cell signal; activation, % at 10 µM; 360,000 tested, 0.22% active;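 active = activation of at least 8% versus controls, or a plate z-score of at least 8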;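 note: Pro5 are CHO cells carrying HIG-tagged alpha-DG that lacks glycosylation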
HKDC1 inhibitor: HKDC1 (human) hexokinase inhibition; AID 493160; recombinant HKDC1, G6PDH/diaphorase resazurin coupled fluorescence; 340,000 tested, 0.16% active; inhibition, % at 20 µM; Q2TB90;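 active = inhibition above about 35% when tested at 20 µM, limit read from the data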;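 note: plate controls were DMSO wells with enzyme for no effect and DMSO wells lacking enzyme for full effect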
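Assay system – recombinant HKDC1 (HK5) hexokinase enzyme, produced in-house · Input – HKDC1 at 5 µg/mL · Reagent – glucose plus 1 mM ATP as hexokinase substrates · Timing – 90 min reaction incubation at room temperature, dark · Measured by – G6PDH/diaphorase-coupled fluorescence, 1 mM NADP, 100 µM resazurin, 525/613 nm · Benchmarks – DMSO-enzyme wells negative, buffer-substituted wells positive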
Cardio protect: myocardial damage modulation in H9c2 cells | H9c2 cardiomyocytes, H2O2 injury protection, ATPLite, 2 h | protection from H2O2 cell death, % at 20 µM | 360,000 tested, 0.63% active | AID 588492;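 active = compounds giving at least 50% protection of heart cells from peroxide-induced death in the single-dose screen, raw or plate-pattern-corrected value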;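 note: 0% = DMSO wells with peroxide and 100% = DMSO wells without peroxide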
PfG6PD inh: PfG6PD (Plasmodium falciparum) enzyme inhibition; PfGluPho enzyme, NADPH resazurin-diaphorase fluorescence; inhibition, % at 20 µM; 350,000 tested, 0.78% active;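 active = inhibition reaching at least a set limit at 20 µM in the primary screen, cut at about 59% in these data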;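 note: 0% = DMSO wells with substrate and 100% = DMSO wells lacking glucose-6-phosphate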
* = called active by the depositor; i = inactive; / = not tested or not shown; ! = repeats disagree.

SMILES | Beta2AR agonist | UCH37 DUB inh | aDG glyco up | HKDC1 inhibitor | Cardio protect | PfG6PD inh
CCn1c(C)cc(/C=C2/SC(=S)N(CC(=O)O)C2=O)c1C | 2 | 21* | 0 | -9 | -20 | -31
N#CC(c1nc2ccccc2nc1N1CCCC1)S(=O)(=O)c1ccccc1 (stereo not given) | -32 | -163 | 0 | 6 | 40 | 29
O=c1[nH]c2cc([N+](=O)[O-])ccc2c2ccccc12 | 9 | / | 0 | -1 | 65* | 12
Cc1ccc(NC(=O)CN2C(=O)N/C(=C/c3cccn3-c3ccc(C(=O)O)cc3)C2=O)cc1 | 13 | 21* | 0 | 27 | 11 | -9
CCOc1ccc(C(=O)NC(=S)Nc2ccc(N3CCCCC3)cc2)cc1[N+](=O)[O-] | -3 | 1 | 0 | -7 | -6 | 64*
CCC(=O)Nc1cccc(-c2nnc(-c3cccc(NC(=O)CC)c3)o2)c1 | 12 | 2 | 0 | -8 | 85* | 18
O=C(CNc1ccc(F)cc1)NN=C1CCc2ccccc21 | / | 4 | / | / | / | /
CCN(CC)c1ccc(/C=C2\C(=N)N3N=C(CC(=O)N4CCOCC4)SC3=NC2=O)cc1 | -284 | 21* | 0 | 10 | -4 | -41
CCN1C(=O)/C(=C\N(C)C)SC1=NS(=O)(=O)c1ccc(C)cc1 | / | 5 | / | / | / | /
Cc1ccc(/C=C/C2=NN(C)C(=O)CC2)cc1 | -2 | 21* | 0 | 3 | -17 | -13
Cc1ccc(S(=O)(=O)/N=C2\C=C(NS(=O)(=O)c3ccccc3)C(=O)c3ccccc32)cc1 | -4 | / | 0 | 29 | -15 | 14
C=C1C(=O)CC2=C1[C@](Cc1ccc(F)cc1)(C(=O)OC)N(C(=O)c1ccccc1)C2 | / | / | 0 | / | / | /
Oc1ccc(-c2cnns2)c(O)c1 | 0 | 2 | 0 | 45* | -17 | 44
CCOc1cc(C=NNc2nc(=O)[nH]nc2C)ccc1O | / | 18 | / | / | / | /
Cc1ccsc1C=NNC(=O)c1nnn(-c2nonc2N)c1-c1ccc2c(c1)OCO2 | / | -1 | / | / | / | /
C=C1C2(C(=O)Nc3ccc(SC(F)F)cc3)CCC(C2)C1(C)C (stereo not given) | 3 | -1 | 1 | 12 | -18 | 16
COc1ccc(C(C[N+](=O)[O-])C2(c3ccc(OC)c(OC)c3)C(=O)c3ccccc3C2=O)cc1 (stereo not given) | 51* | / | 0 | 6 | -11 | 39
COc1ccccc1NC(=O)CC(C)=NNC(=O)C12CC3CC(CC(C3)C1)C2 | / | -3 | / | / | / | /
Nc1c(C(=O)NCC2CCCO2)c2nc3ccccc3nc2n1-c1ccccc1 (stereo not given) | 6 | i | 0 | 0 | 55* | -3
COc1ccc(-n2sc3ccc(F)cc3c2=O)cc1 | 2 | 4 | 1 | 5 | -31 | 112*
CN(C)c1cccc2c1c(NC(=O)Nc1ccccc1)nn2C | -4 | -19 | 0 | 17 | 3 | 39
COCc1cc(C)nc(OCC(=O)NN=Cc2ccc(O)cc2)c1C#N | / | 4 | / | / | / | /
C/C(C=Nn1c(-c2ccco2)n[nH]c1=S)=C\c1ccco1 | / | 8 | / | / | / | /
Nc1nonc1-n1nnc(C(=O)NN=Cc2cccc(F)c2)c1-c1ccccc1 | / | 5 | / | / | / | /
O=[N+]([O-])c1cc2c(cc1C=NNc1nc(Nc3ccccc3)nc(N3CCCCC3)n1)OCO2 | / | 5 | / | / | / | /
SMILES | Beta2AR agonist | UCH37 DUB inh | aDG glyco up | HKDC1 inhibitor | Cardio protect | PfG6PD inh
Cc1sc2ncnc(N/N=C/c3ccccc3O)c2c1C | 5 | / | 0 | 9 | 54* | -2
Cc1ccc(/C=C/C(=O)NCc2cccs2)cc1 | -3 | 4 | 0 | 0 | -5 | 32
CCCCOC(=O)NN=C/C=C/c1ccccc1 | / | 3 | / | / | / | /
COc1cccc(C=NNC(=O)CSc2ccccc2C)c1OC | / | -1 | / | / | / | /
COc1cc(C=NNC(=O)c2cc(C34CC5CC(CC(C5)C3)C4)[nH]n2)ccc1O | / | 5 | / | / | / | /
Oc1c(Cl)cc(Cl)cc1/C=N/c1nccs1 | 7 | / | 0 | 4 | 61* | -15
CC(=O)N1CCC2(CC1)CC(=NNC(=S)Nc1ccc(C)cc1)c1cc(O)ccc1O2 | / | -50 | / | / | / | /
COc1cccc2c(NN=Cc3ccccc3)cc(C)nc12 | / | -14 | / | / | / | /
COc1cc(OC)cc(-c2cc3nc(C)c(CCC(=O)Nc4nc(C)cs4)c(C)n3n2)c1 | 6 | -30 | 0 | 2 | 64* | -17
CN(Cc1ccccc1)S(=O)(=O)c1nnc(NC(=O)c2ccccc2)s1 | 11 | 3 | 0 | -1 | -10 | 44
CC(=O)c1sc(NC(=O)c2ccc(C)c(C)c2)nc1C | -1 | -15 | 0 | -7 | -13 | 5
COc1cc(/C=C2\SC(N)=NC2=O)ccc1OCC(=O)Nc1ccccc1C | 23 | 0 | 0 | 4 | 54* | 2
N#CC1=C(N)Oc2c(ccc3cccnc23)C1c1ccccc1 (stereo not given) | -12 | 2 | 0 | 2 | 58* | 14
Cc1cc(=O)oc2cc(OCc3ccc(C(=O)OCC(=O)Nc4ccc(N(C)C)cc4)cc3)ccc12 | 49* | -24 | 0 | -3 | -6 | -11
Cc1cccc(OCC(=O)NCC(=O)NN=Cc2ccccc2)c1 | / | 1 | / | / | / | /
CN(C)CCOC(=O)C1(c2ccccc2)CCOCC1 | 0 | 20*! | 0 | -4 | -2 | 7
COC(=O)c1ccc(C=NN2CCN(Cc3ccc(C)cc3C)CC2)cc1 | / | 5 | / | / | / | /
Cc1cc(N=Cc2cc(Br)ccc2O)no1 | 8 | 0 | 0 | -5 | 57* | -5
CN1CCN(C(=O)/C=C/c2cn(-c3ccccc3)nc2-c2ccc3c(c2)OCCO3)CC1 | 24 | -10 | 0 | 0 | 33 | -4
Cc1ccccc1C(=O)NN=Cc1ccc(OCC(=O)N2CCCCC2)cc1 | / | 2 | / | / | / | /
COc1cccc(/C=N/Nc2ncnc3c2ncn3Cc2ccccc2)c1O | 3 | / | 2 | -6 | 60* | -24
S=c1[nH]nc(-c2cccnc2)n1N=Cc1cccs1 | / | 3 | / | / | / | /
CCCC(c1nnnn1C(C)(C)CC)N(CCCO)Cc1cc2cc(C)cc(C)c2[nH]c1=O (stereo not given) | 1 | -1 | 0 | -4 | 59* | 21
Clc1ccccc1CSc1nnc([C@@H]2CCCN2)o1 | 0 | 1 | 0 | -2 | 0 | 7
Clc1nc2sccn2c1/C=N/n1cnc2ccccc21 | -10 | / | 0 | -6 | 66* | 8
CC(C)(C)c1ccc(C(O)CCCN2CCC(C(O)(c3ccccc3)c3ccccc3)CC2)cc1 (stereo not given) | 64* | 4 | 0 | 3 | -44 | 7
